Results reported in ChEMBL document CHEMBL3244281, “Antiviral activity of some beta-diketones. 3. Aryl bis(beta-diketones). Antiherpetic activity” (1978).
Values after ≈ are worked out from the molar mass of the structure shown. Active and inactive are the calls of the source. The calls are words filed in the database; no cut-off is given here.

Key:
[1] = tested on: Human alphaherpesvirus 1; assay: Antiviral activity against HSV1; assay type: functional
[2] = tested on: Human alphaherpesvirus 2; assay: Antiviral activity against HSV2
[3] = tested on: Human alphaherpesvirus 1; assay: Antiherpetic activity against HSV1 AA infected in guinea pig skin assessed as reduction of scab formation at 2% administered 24 hrs after infection as vanishing cream base daily 5 times for 4 days; assay type: functional, organism-based
Procedure, shortened: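 Guinea pigs had HSV-1 applied to shaved, epilated flanks: 0.1 mL tissue-culture virus (titer 10^6.25 TCID50) driven in by multiple vaccination-gun punctures. A 2% vanishing-cream preparation was applied topically from 24 h postinfection, five times daily for 4 days. Placebo-treated animals served as controls. Two scorers rated vesicles and followed lesions and scabbing to day 7.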

[4] = tested on: Human alphaherpesvirus 1; assay: Antiviral activity against HSV1 Sheely infected in monkey BSC-1 cells assessed as reduction of plaque formation at 4 ug/ml after 4 days using crystal violet staining relative to control; assay type: functional; conditions: Human alphaherpesvirus 1, Sheely, BSC-1, in Primates, 96 h
Procedure, shortened: (§1)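 BSC-1 monolayers, 4 days old and confluent, were infected with 20-60 PFU in MEM + 2% FCS. They were overlaid with agar (1% ionagar + 2× M-199 + 5% FCS) containing compound, four flasks per condition. Uninfected monolayers with compound served as controls. Flasks were incubated inverted at 37 °C for 4 days, formalin-fixed overnight at 4 °C and crystal violet-stained. Mean plaque count gave % reduction versus infected untreated cultures.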

[5] = tested on: Human alphaherpesvirus 2; assay: Antiviral activity against HSV2 Curtis infected in monkey BSC-1 cells assessed as reduction of plaque formation at 2 ug/ml after 4 days using crystal violet staining relative to control; assay type: functional; conditions: Human alphaherpesvirus 2, Curtis, BSC-1, in Primates, 96 h; procedure, shortened: as §1
[6] = tested on: Human alphaherpesvirus 1; assay: Antiviral activity against HSV1 Sheely infected in monkey BSC-1 cells assessed as reduction of plaque formation at 2 ug/ml after 4 days using crystal violet staining relative to control; assay type: functional; conditions: Human alphaherpesvirus 1, Sheely, BSC-1, in Primates, 96 h; procedure, shortened: as §1
[7] = tested on: Human alphaherpesvirus 1; assay: Antiviral activity against HSV1 Sheely infected in monkey BSC-1 cells assessed as reduction of plaque formation at 3 ug/ml after 4 days using crystal violet staining relative to control; assay type: functional; conditions: Human alphaherpesvirus 1, Sheely, BSC-1, in Primates, 96 h; procedure, shortened: as §1
[8] = tested on: Human alphaherpesvirus 2; assay: Antiviral activity against HSV2 Curtis infected in monkey BSC-1 cells assessed as reduction of plaque formation at 4 ug/ml after 4 days using crystal violet staining relative to control; assay type: functional; conditions: Human alphaherpesvirus 2, Curtis, BSC-1, in Primates, 96 h; procedure, shortened: as §1
[9] = tested on: Human alphaherpesvirus 2; assay: Antiviral activity against HSV2 Curtis infected in monkey BSC-1 cells assessed as reduction of plaque formation at 3 ug/ml after 4 days using crystal violet staining relative to control; assay type: functional; conditions: Human alphaherpesvirus 2, Curtis, BSC-1, 96 h; procedure, shortened: as §1

Compound	MIC [1] [µg/mL]	MIC [2]	further results
CCC(=O)C(CCCCCCOc1cccc(OCCCCCCC(C(=O)CC)C(=O)CC)c1)C(=O)CC	12 (≈ 22.6 µM)		
CCC(=O)C(CCCCCCOc1ccc(OCCCCCCC(C(=O)CC)C(=O)CC)c(C)c1)C(=O)CC	25 (≈ 45.9 µM)		
CCC(=O)C(CCCCCOc1ccc(OCCCCCC(C(=O)CC)C(=O)CC)cc1)C(=O)CC	3 (≈ 5.97 µM)		
CCC(=O)C(CCCCCCCOc1ccc(OCCCCCCCC(C(=O)CC)C(=O)CC)cc1)C(=O)CC	25 (≈ 44.7 µM)		
CCC(=O)C(CCCOc1ccc(OCCCC(C(=O)CC)C(=O)CC)cc1)C(=O)CC		inactive	
CCC(=O)C(CCCCCCCCOc1ccc(OCCCCCCCCC(C(=O)CC)C(=O)CC)cc1)C(=O)CC		inactive	
CCC(=O)C(CCCCCCOc1ccc(OCCCCCCC(C(=O)CC)C(=O)CC)cc1)C(=O)CC	6 (≈ 11.3 µM)		Activity [3]: Active; inhibition at 4 µg/mL [4]: 89%; inhibition at 2 µg/mL [5]: 18%; inhibition at 2 µg/mL [6]: 21%; inhibition at 3 µg/mL [7]: 43%; inhibition at 4 µg/mL [8]: 93%; inhibition at 3 µg/mL [9]: 59%
CCC(=O)C(CCCCCCOc1ccc(OCCCCCCC(C(=O)CC)C(=O)CC)c(Cl)c1)C(=O)CC	6 (≈ 10.6 µM)		
CCC(=O)C(CCCCCCOc1cc(Cl)c(OCCCCCCC(C(=O)CC)C(=O)CC)cc1Cl)C(=O)CC	6 (≈ 10 µM)		
CCC(=O)C(CCCCOc1ccc(OCCCCC(C(=O)CC)C(=O)CC)cc1)C(=O)CC	3 (≈ 6.32 µM)		
CCC(=O)C(CCCCOc1ccc(OCCCC(C(=O)CC)C(=O)CC)cc1)C(=O)CC		inactive	
CCC(=O)C(CCCCCOc1ccc(OCCCCC(C(=O)CC)C(=O)CC)cc1)C(=O)CC		inactive	
